Experimental findings from ChEMBL document CHEMBL2321657, “In vitro efficiency of 9-(N-cinnamoylbutyl)aminoacridines against blood- and liver-stage malaria parasites” (Bioorg Med Chem Lett, 2013) are described below.

In one data set the test system is Plasmodium falciparum. Kind of data set: Antiplasmodial activity against ring stage of CQ-resistant Plasmodium falciparum W2 after 48 hrs by flow cytometric analysis. Format: functional, organism-based. The conditions noted are these: W2, 48 h. On the technique in general: A flow cytometer gives signals particle by particle.
For the next data set, the system named is Huh-7. Kind of data set: Cytotoxicity against human HuH7 cells up to 5 uM after 48 hrs by cell confluence analysis. Format: cell-based. The conditions noted are these: huh-7, 48 h.
The subject of data set [1] is Plasmodium berghei. As to the kind of experiment: Antiplasmodial activity against liver stage of Plasmodium berghei expressing GFP-Luc infected in HuH7 cells incubated at 1 hr prior to infection followed by compound replenisment at 24 hrs post-infection measured after 48 hrs by Alamar blue assay. Format: functional, organism-based. The conditions noted are these: Huh-7, in the assay text read “luciferase bioluminescence assay” for “Alamar blue assay”. In outline:
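Huh7 human hepatoma cells infected with firefly luciferase-expressing P. berghei sporozoites in the presence of compound. Liver-stage infection load read as bioluminescence of cell lysates 48 h after infection. Primaquine included as the liver-stage reference.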
A general note: Resazurin is reduced to fluorescent resorufin, in cell work by metabolically active cells.

In data set [2] the test system is Plasmodium berghei. Kind of data set: Ratio of primaquine IC50 to compound IC50 for liver stage of Plasmodium berghei. The format is functional.

Structures are written as SMILES.

Broadly, the IC50 is the concentration that inhibits the measured activity by half. `CC(C)c1ccc(/C=C/C(=O)NCCCCNc2c3ccccc3nc3ccccc23)cc1` showed an IC50 in the data set on Plasmodium falciparum of 126 nM. In the data set on Plasmodium falciparum, `Cc1ccc(/C=C/C(=O)NCCCCNc2c3ccccc3nc3ccccc23)cc1` had an IC50 of 225 nM. `O=C(/C=C/c1ccc(F)cc1)NCCCCNc1c2ccccc2nc2ccccc12` displayed an IC50 in the data set on Plasmodium falciparum of 145 nM. The Activity result in the data set on Huh-7 was “Non-toxic”. As to `O=C(/C=C/c1cccc([N+](=O)[O-])c1)NCCCCNc1c2ccccc2nc2ccccc12`, the IC50 in the data set with Plasmodium falciparum is 142 nM.

Turning to `CCN(CC)CCCC(C)Nc1ccnc2cc(Cl)ccc12` (stereo not drawn) [CHLOROQUINE], in the data set on Plasmodium berghei [1], the IC50 was > 15000 nM. With `O=C(/C=C/c1ccccc1)NCCCCNc1c2ccccc2nc2ccccc12`, half-maximal inhibition with Plasmodium falciparum (IC50) was put at 892 nM. `O=C(/C=C/c1cccc(F)c1)NCCCCNc1c2ccccc2nc2ccccc12`: in the data set with Plasmodium falciparum, the IC50 was determined as 345 nM. In turn, `COc1cc(NC(C)CCCN)c2ncccc2c1` (stereo not drawn) [PRIMAQUINE] displayed an IC50 in the data set with Plasmodium berghei [1] of 8000 nM.

Take `COc1ccc(/C=C/C(=O)NCCCCNc2c3ccccc3nc3ccccc23)cc1`: the IC50 with Plasmodium falciparum was 138 nM; with Plasmodium berghei [1], 3200 nM. Besides, in the data set with Huh-7, the Activity entry was “Non-toxic”. Besides, the “Ratio IC50” value in the data set on Plasmodium berghei [2] worked out at 3.
